Measured values as given in ChEMBL document CHEMBL1136933 (J Med Chem, 2009).
Calls of active or inactive are those of the source. No cut-off for these calls is given here.

Key:
[1] = Apparent oral volume of distribution in Sprague-Dawley rat plasma at 10 mg/kg, ip; assay type: ADME, organism-based; design: dose 10 mg/kg; conditions: read-out: Vc/F
Outline: (§1)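 Male Sprague-Dawley rats (225-250 g) dosed ip at 10 mg/kg as a 5 mg/ml micro-suspension in 10% Tween 80 in sterile water. Plasma and brain sampled at 0.5, 1, 3 and 6 h, three animals per time point. Quantified by protein precipitation and LC-MS/MS against an internal standard. Brain values corrected for residual blood. PK parameters derived by noncompartmental analysis.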

[2] = target: Muscarinic acetylcholine receptor M3 (Homo sapiens, UniProt P20309); assay: Activation of human muscarinic M3 receptor expressed in CHO cells coexpressing Gq protein assessed as potentiation of acetylcholine-induced intracellular Ca2+ mobilization; assay type: functional, cell-based
Outline: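 Calcium flux assay. Stable CHO lines were seeded at 5 × 10^4 cells/well (M1, M3, M5) or 6 × 10^4 cells/well (Gqi5 M2, M4) and grown overnight at 37 °C, 5% CO2. Cells were loaded 1 h at 37 °C with 2 µM Fluo-4 AM. […] At least three independent determinations, each in duplicate or more.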

[3] = target: T1, Muscarinic acetylcholine receptor M5 (Homo sapiens, UniProt P08912); assay: Activation of human muscarinic M5 receptor expressed in CHO cells coexpressing Gq protein assessed as potentiation of acetylcholine-induced intracellular Ca2+ mobilization; assay type: functional, cell-based
T1 sequence (P08912 whole entry): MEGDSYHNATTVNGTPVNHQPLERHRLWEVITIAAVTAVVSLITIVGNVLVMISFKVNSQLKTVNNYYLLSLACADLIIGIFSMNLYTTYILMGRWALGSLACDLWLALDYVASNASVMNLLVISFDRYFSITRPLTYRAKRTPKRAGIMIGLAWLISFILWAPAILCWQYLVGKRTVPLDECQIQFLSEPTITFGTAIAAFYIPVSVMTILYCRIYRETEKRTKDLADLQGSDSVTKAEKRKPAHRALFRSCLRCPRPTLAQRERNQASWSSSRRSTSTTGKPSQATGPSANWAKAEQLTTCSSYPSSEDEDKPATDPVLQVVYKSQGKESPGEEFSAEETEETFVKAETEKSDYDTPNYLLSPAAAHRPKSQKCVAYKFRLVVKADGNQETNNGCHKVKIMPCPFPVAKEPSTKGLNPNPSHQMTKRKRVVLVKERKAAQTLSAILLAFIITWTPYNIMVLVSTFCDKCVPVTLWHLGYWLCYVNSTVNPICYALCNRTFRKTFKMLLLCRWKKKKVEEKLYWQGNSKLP

[4] = target: T2, Muscarinic acetylcholine receptor M5 (Homo sapiens) (UniProt P08912); assay: Activation of human muscarinic M5 receptor expressed in CHO cells coexpressing Gq protein assessed as potentiation of acetylcholine-induced intracellular Ca2+ mobilization at 30 uM relative to acetylcholine; assay type: functional, cell-based
T2 sequence (whole entry): T1 sequence (P08912 whole entry)

[5] = target: T3, Muscarinic acetylcholine receptor M2 (Rattus norvegicus) (UniProt P10980); assay: Activation of rat muscarinic M2 receptor expressed in CHO cells coexpressing chimeric Gqi5 protein assessed as potentiation of acetylcholine-induced intracellular Ca2+ mobilization up to 30 uM; assay type: functional, cell-based
T3 sequence (whole entry): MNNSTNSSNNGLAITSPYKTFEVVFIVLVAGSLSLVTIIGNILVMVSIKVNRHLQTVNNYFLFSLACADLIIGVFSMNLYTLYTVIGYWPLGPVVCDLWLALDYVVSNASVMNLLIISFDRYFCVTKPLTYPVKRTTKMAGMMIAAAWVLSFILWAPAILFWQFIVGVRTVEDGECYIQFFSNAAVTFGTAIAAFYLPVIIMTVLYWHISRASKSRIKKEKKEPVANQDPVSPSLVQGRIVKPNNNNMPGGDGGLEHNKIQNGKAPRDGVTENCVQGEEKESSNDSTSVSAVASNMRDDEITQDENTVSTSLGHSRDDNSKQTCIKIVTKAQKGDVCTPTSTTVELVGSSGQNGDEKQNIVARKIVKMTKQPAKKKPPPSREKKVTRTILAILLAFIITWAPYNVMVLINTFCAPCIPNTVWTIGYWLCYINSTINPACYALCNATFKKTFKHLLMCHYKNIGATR

[6] = target: T4, Muscarinic acetylcholine receptor M4 (Rattus norvegicus) (UniProt P08485); assay: Activation of rat muscarinic M4 receptor expressed in CHO cells coexpressing chimeric Gqi5 protein assessed as potentiation of acetylcholine-induced intracellular Ca2+ mobilization up to 30 uM; assay type: functional, cell-based
T4 sequence (whole entry): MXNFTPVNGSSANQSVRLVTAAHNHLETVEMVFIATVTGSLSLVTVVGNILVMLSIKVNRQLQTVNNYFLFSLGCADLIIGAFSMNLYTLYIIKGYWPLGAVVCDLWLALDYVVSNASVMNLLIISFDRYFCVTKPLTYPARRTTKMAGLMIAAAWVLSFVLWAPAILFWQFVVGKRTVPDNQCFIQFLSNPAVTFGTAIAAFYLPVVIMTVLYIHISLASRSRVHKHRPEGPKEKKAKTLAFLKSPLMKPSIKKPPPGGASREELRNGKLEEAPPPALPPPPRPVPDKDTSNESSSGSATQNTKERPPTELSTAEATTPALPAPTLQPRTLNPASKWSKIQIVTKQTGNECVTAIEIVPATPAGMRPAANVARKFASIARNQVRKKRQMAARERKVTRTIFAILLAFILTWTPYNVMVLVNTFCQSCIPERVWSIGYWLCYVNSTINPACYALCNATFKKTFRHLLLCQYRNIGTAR

[7] = Selectivity ratio of EC50 for rat muscarinic M1 receptor to EC50 for human muscarinic M5 receptor
[8] = Selectivity ratio of EC50 for rat muscarinic M2 receptor to EC50 for human muscarinic M5 receptor
[9] = species on record: Homo sapiens; assay: Selectivity ratio of EC50 for human muscarinic M3 receptor to EC50 for human muscarinic M5 receptor
[10] = target: T2, Muscarinic acetylcholine receptor M5 (Homo sapiens); assay: Intrinsic activity at human muscarinic M5 receptor expressed in CHO cells coexpressing Gq protein up to 30 uM by calcium mobilization assay in absence of acetylcholine; assay type: functional, cell-based
[11] = target: T2, Muscarinic acetylcholine receptor M5 (Homo sapiens); assay: Displacement of [3H]NMS from human muscarinic M5 receptor expressed in CHO cells coexpressing Gq protein up to 30 uM by scintillation counting; assay type: cell-based
[12] = Cmax in Sprague-Dawley rat plasma at 10 mg/kg, ip within 1 hr; assay type: ADME, organism-based; design: dose 10 mg/kg, route intraperitoneal; outline: as §1
[13] = Tmax in Sprague-Dawley rat brain at 10 mg/kg, ip; assay type: ADME, organism-based; design: dose 10 mg/kg, route intraperitoneal; outline: as §1
[14] = tested on: Plasma; assay: Elimination half life in Sprague-Dawley rat plasma at 10 mg/kg, ip; assay type: ADME, organism-based; design: dose 10 mg/kg, route intraperitoneal; conditions: in vivo; outline: as §1
[15] = Apparent oral clearance in Sprague-Dawley rat plasma at 10 mg/kg, ip; assay type: ADME, organism-based; design: dose 10 mg/kg; outline: as §1
[16] = Ratio of AUC (0 to 6 hrs) in Sprague-Dawley rat brain to AUC (0 to 6 hrs) in Sprague-Dawley rat plasma at 10 mg/kg, ip; assay type: ADME, organism-based; design: dose 10 mg/kg, route intraperitoneal; outline: as §1

Chain of Muscarinic acetylcholine receptor M3 (P20309 whole entry): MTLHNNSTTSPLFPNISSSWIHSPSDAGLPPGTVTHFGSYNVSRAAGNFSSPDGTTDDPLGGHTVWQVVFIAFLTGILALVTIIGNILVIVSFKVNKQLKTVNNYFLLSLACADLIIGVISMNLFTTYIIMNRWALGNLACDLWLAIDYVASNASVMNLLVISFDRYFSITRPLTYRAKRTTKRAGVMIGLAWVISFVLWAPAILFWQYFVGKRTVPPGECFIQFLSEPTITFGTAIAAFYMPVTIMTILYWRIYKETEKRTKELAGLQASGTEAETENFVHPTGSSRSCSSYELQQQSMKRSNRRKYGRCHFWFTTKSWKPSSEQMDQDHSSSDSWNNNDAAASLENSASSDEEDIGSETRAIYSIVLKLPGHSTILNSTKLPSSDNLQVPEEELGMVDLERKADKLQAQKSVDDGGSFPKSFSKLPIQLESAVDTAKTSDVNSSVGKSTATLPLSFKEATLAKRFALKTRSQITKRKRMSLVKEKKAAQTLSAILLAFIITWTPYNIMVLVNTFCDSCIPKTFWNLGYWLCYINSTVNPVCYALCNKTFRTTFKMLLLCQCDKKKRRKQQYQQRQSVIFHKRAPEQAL

COc1ccc(CN2C(=O)C(=O)c3cc(OC(F)(F)F)ccc32)cc1
Vd/F [1]: 59.6 L/kg | EC50 [2]: > 30000 nM | EC50 [3]: 1160 nM | %max [4]: 60.7% | Activity [5]: inactive | Activity [6]: inactive | Ratio EC50 [7]: > 30 | Ratio EC50 [8]: > 30 | Ratio EC50 [9]: > 30 | Activity [10]: inactive | Activity [11]: inactive | Cmax [12]: 162 ng/mL | Tmax [13]: 30 min | beta t1/2 [14]: 282 min | CL/F [15]: 145 mL/min | Ratio AUC [16]: 0.25
